Screens as filed in PubChem BioAssay.
RGS4 inh = RGS4 inhibitors, primary screen, cell-based, HEK293 M3R inducible RGS4, calcium flux. Regulator of G-protein signaling 4 (Homo sapiens), P49798. Fluo-4 calcium flux; stronger effect = higher value; triggered by carbachol at its EC20. B-score at 10 µM. 0.45% of 310,000 active;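 active = B-score, a plate-corrected calcium signal, over three deviations above library mean, with baseline fluorescence within five deviations of library mean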;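 note: RGS4 expression induced by doxycycline in cells with stable M3 receptor; B-score is computed from the integrated fluorescence ratio over baseline after carbachol; higher B-score means a larger calcium signal and so more RGS4 inhibition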
Target sequence (P49798 whole entry, looked up): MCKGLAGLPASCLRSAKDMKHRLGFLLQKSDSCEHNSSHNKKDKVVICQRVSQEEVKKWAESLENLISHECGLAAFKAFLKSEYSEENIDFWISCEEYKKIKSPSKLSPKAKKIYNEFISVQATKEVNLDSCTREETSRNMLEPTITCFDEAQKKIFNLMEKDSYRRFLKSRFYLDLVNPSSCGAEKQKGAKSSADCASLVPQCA
MrgX1 antagonist = antagonists of human MrgX1 receptor, primary screen, HEK293 cells, Fluo-4 calcium flux; Mas-related G-protein coupled receptor member X1 (Homo sapiens), Q96LB2; BAM8-22 antagonism; stronger effect = lower value; B-score at 10 µM; 1.3% of 310,000 active; AID 588676, 2011;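 active = calcium-response B-score plate-corrected more than 3 library SD below zero, starting fluorescence within 5 deviations, no agonist response on first addition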;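 note: peak minus trough fluorescence over baseline after final BAM8-22 challenge near maximal dose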
Target sequence (Q96LB2 whole entry, looked up): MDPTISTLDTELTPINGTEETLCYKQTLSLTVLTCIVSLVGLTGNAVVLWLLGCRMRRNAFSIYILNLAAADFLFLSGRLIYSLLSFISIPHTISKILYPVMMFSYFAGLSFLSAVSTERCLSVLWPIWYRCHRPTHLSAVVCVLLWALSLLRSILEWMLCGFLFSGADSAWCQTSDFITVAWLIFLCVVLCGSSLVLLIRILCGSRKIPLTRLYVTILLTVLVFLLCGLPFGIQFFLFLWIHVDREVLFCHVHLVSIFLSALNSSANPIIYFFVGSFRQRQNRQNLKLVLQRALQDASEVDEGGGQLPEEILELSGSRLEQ
RGS4 act = RGS4 potentiators or activators, primary screen, cell-based, HEK293 M3R inducible RGS4, calcium flux. B-score at 10 µM. AID 463111, 2010. carbachol calcium flux Fluo4; stronger effect = lower value. 0.92% of 310,000 active;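 active = B-score of the integrated calcium signal more than 4 SD below the library mean, with starting fluorescence not abnormally high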;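 note: negative B-score means reduced calcium response which marks RGS4 activation or potentiation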
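Also added: carbachol at ECmax as muscarinic agonist stimulus; Assay system: HEK293 cells with stable M3R and inducible RGS4; Timing: overnight RGS4 induction, 30 min dye load 37 °C, 20 min compound RT; Measured by: Fluo4-AM (2 µM) calcium-flux fluorescence, kinetic read.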
MrgX1 ag = agonists of human MrgX1 receptor, primary screen, HEK293 cells, Fluo-4 calcium flux; Mas-related G-protein coupled receptor member X1 (Homo sapiens), Q96LB2; Fluo-4 calcium fluorescence, agonist mode; stronger effect = higher value; B-score at 10 µM; 0.44% of 310,000 active; AID 588627, 2011;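 active = calcium response B-score plate-corrected fluorescence ratio at least 3 library SD, with starting fluorescence B-score inside 5 SD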
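Test system: HEK293 cells stably expressing human MrgX1 receptor; Input: fifteen thousand cells per well; Dosing: compound delivered in addition one of three; Schedule: overnight seeding, then 1 h dark dye loading; Technique: Fluo-4 NW calcium fluorescence; Measure: B-scored fluorescence response ratio; Controls: positive and negative controls per plate.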
MrgX1 PAM = positive allosteric modulators of MrgX1, primary screen, HEK293 cells, Fluo-4 calcium flux; Mas-related G-protein coupled receptor member X1 (Homo sapiens), Q96LB2; FDSS; stronger effect = higher value; B-score at 10 µM; 0.63% of 310,000 active;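 active = plate-corrected calcium response at least 3 library SD above typical, normal starting fluorescence, not activating the receptor alone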;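 note: compound read alongside a low EC10 to EC30 dose of BAM8-22 agonist; peak minus trough fluorescence over baseline measured at the second addition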
RGS4 act valid = reduced carbachol calcium response, RGS4-induced M3R cells, confirmation, RGS4 activator project, cell-based, HEK293 M3R/RGS4 inducible, calcium flux, duplicate. shares compounds with RGS4 act. inhibition, % at 10 µM. carbachol calcium flux Fluo4. 89% of 1,100 active. AID 602282, 2012;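 active = inhibition above 3 SD of the buffer control wells, cut at about 41% in these data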;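 note: signal is the integrated peak-minus-minimum Fluo4 fluorescence over baseline ratio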
RGS4 act ctr = RGS4 activator counter-screen hit in non-induced cells; shares compounds with RGS4 act; HEK293 M3R non-induced RGS4, Fluo4 calcium flux; after carbachol challenge at its EC90; inhibition, % at 10 µM; 82% of 1,100 active; AID 602283;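 active = inhibition exceeding 3 SD of buffer-only control wells, cut at about 26% in these data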;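 note: percent drop in integrated peak-minus-baseline over baseline Fluo4 ratio after carbachol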
* marks the source's active call; other numbers are inactive results. In the library only some 3.5% were active in any assay of this set; here they are far more common.

What do the screens show for `COc1cccc(CN2CCN(C(c3ccccc3)c3ccccc3)CC2)c1O`?
RGS4 inh: inactive; MrgX1 antagonist: inactive; RGS4 act: -8.79*; MrgX1 ag: inactive; MrgX1 PAM: inactive; RGS4 act valid: 91.5*; RGS4 act ctr: 74.8*

How did COc1ccccc1OCC(=O)Nc1cccc(-c2nnc(-c3ccco3)o2)c1 do in these assays?
RGS4 inh: inactive; MrgX1 antagonist: inactive; RGS4 act: -8.06*; MrgX1 ag: inactive; MrgX1 PAM: inactive; RGS4 act valid: 78.5*; RGS4 act ctr: 28.3*

How did CCN(Cc1ccccc1)C(c1cccs1)c1nnnn1C1CCCCC1 (configuration not stated) do in these assays?
RGS4 inh: inactive; MrgX1 antagonist: inactive; RGS4 act: inactive; MrgX1 ag: inactive; MrgX1 PAM: inactive

Results for COc1cc(C(=O)COC(=O)C2CCN(c3ccc(C(F)(F)F)cn3)CC2)ccc1OC(F)F ?
RGS4 inh: inactive; MrgX1 antagonist: inactive; RGS4 act: -8.67*; MrgX1 ag: inactive; MrgX1 PAM: inactive; RGS4 act valid: 75.5*; RGS4 act ctr: 83.8*

What do the screens show for `Cc1cccc(C(=O)Nc2nnc(Cc3ccccc3)s2)c1`?
RGS4 inh: inactive; MrgX1 antagonist: inactive; RGS4 act: inactive; MrgX1 ag: inactive; MrgX1 PAM: inactive

What do the screens show for `Cc1ccc(S(=O)(=O)NCCn2nc(C)cc2C)cc1`?
RGS4 inh: inactive; MrgX1 antagonist: inactive; RGS4 act: inactive; MrgX1 ag: inactive; MrgX1 PAM: inactive

What do the screens show for `Cn1c(-c2ccc3c(c2)OCO3)cnc1NCc1cccc(Cl)c1`?
RGS4 inh: inactive; MrgX1 antagonist: inactive; RGS4 act: -8.88*; MrgX1 ag: inactive; MrgX1 PAM: inactive; RGS4 act valid: 85.5*; RGS4 act ctr: 43.8*

How did CCn1c(SCC#N)nc2c(c1=O)C1(CCCC1)Cc1ccccc1-2 do in these assays?
RGS4 inh: inactive; MrgX1 antagonist: inactive; RGS4 act: -10.4*; MrgX1 ag: inactive; MrgX1 PAM: inactive; RGS4 act valid: 69.0*; RGS4 act ctr: 83.8*

Results for OCC1(CCOc2ccccc2)CCN(CC2=Cc3cc(Cl)ccc3OC2)CC1 ?
RGS4 inh: inactive; MrgX1 antagonist: inactive; RGS4 act: -8.72*; MrgX1 ag: inactive; MrgX1 PAM: inactive; RGS4 act valid: 87.0*; RGS4 act ctr: 55.8*

What do the screens show for `CC(CN1CCOCC1)OC(=O)c1ccc2c(c1)OCCO2` (configuration not stated)?
RGS4 inh: inactive; MrgX1 antagonist: inactive; RGS4 act: inactive; MrgX1 ag: inactive; MrgX1 PAM: inactive

Results for CCN(CC)CCC#CC(O)(c1ccccc1)C1CCCCC1 (configuration not stated) ?
RGS4 inh: inactive; MrgX1 antagonist: inactive; RGS4 act: -8.57*; MrgX1 ag: inactive; MrgX1 PAM: inactive; RGS4 act valid: 91.0*; RGS4 act ctr: 93.3*

What do the screens show for `COC(=O)c1cc2ccsc2n1Cc1cc(=O)n2ccccc2n1`?
RGS4 inh: inactive; MrgX1 antagonist: inactive; RGS4 act: -10*; MrgX1 ag: inactive; MrgX1 PAM: inactive; RGS4 act valid: 89.5*; RGS4 act ctr: 62.8*

How did COc1cccc(-c2nc(N3CCCCC3)c3ccccc3n2)c1O do in these assays?
RGS4 inh: inactive; MrgX1 antagonist: inactive; RGS4 act: -8.8*; MrgX1 ag: inactive; MrgX1 PAM: inactive; RGS4 act valid: 92.5*; RGS4 act ctr: 91.3*

Results for CCc1ccc(OCCNC(=O)c2ccccc2SCc2ccc(F)cc2)cc1 ?
RGS4 inh: inactive; MrgX1 antagonist: inactive; RGS4 act: inactive; MrgX1 ag: inactive; MrgX1 PAM: inactive

How did CCN(CC)CC#CCOC(c1ccccc1)c1ccccc1 do in these assays?
RGS4 inh: inactive; MrgX1 antagonist: inactive; RGS4 act: -9.21*; MrgX1 ag: inactive; MrgX1 PAM: inactive; RGS4 act valid: 88.0*; RGS4 act ctr: 56.8*

Results for Cc1ccc(S(=O)(=O)NC(C(=O)Oc2ccc3c(C)c(Cl)c(=O)oc3c2)c2ccccc2)cc1 (configuration not stated) ?
RGS4 inh: inactive; MrgX1 antagonist: inactive; RGS4 act: inactive; MrgX1 ag: inactive; MrgX1 PAM: inactive

How did Cc1[nH]c2ccccc2c1/C=N/NC(=O)c1cc(C(C)C)[nH]n1 do in these assays?
RGS4 inh: inactive; MrgX1 antagonist: inactive; RGS4 act: inactive; MrgX1 ag: inactive; MrgX1 PAM: inactive

What do the screens show for `O=C(COc1ccc(F)c(Cl)c1)N1CCCCCCC1`?
RGS4 inh: inactive; MrgX1 antagonist: inactive; RGS4 act: inactive; MrgX1 ag: inactive; MrgX1 PAM: inactive

How did CCOCCN1CCN(C2c3ccccc3CSc3ccccc32)CC1 (configuration not stated) do in these assays?
RGS4 inh: inactive; MrgX1 antagonist: inactive; RGS4 act: -13*; MrgX1 ag: inactive; MrgX1 PAM: inactive; RGS4 act valid: 92.0*; RGS4 act ctr: 90.3*

What do the screens show for `O=C(Cc1ccc(-c2ccccc2)cc1)Nc1ncccc1O`?
RGS4 inh: inactive; MrgX1 antagonist: inactive; RGS4 act: inactive; MrgX1 ag: inactive; MrgX1 PAM: inactive

How did CC(Oc1ccccc1)C(=O)NC1CCN(Cc2ccccc2)CC1 (configuration not stated) do in these assays?
RGS4 inh: inactive; MrgX1 antagonist: inactive; RGS4 act: -8.26*; MrgX1 ag: inactive; MrgX1 PAM: inactive; RGS4 act valid: 80.0*; RGS4 act ctr: 53.3*

What do the screens show for `O=C(NS(=O)(=O)c1ccccc1)c1ccccc1`?
RGS4 inh: inactive; MrgX1 antagonist: inactive; RGS4 act: inactive; MrgX1 ag: inactive; MrgX1 PAM: inactive

Results for COc1ccc(Nc2nc(Cl)nc(N3CCN(c4ccc(OC)cc4)CC3)n2)cc1 ?
RGS4 inh: inactive; MrgX1 antagonist: inactive; RGS4 act: inactive; MrgX1 ag: inactive; MrgX1 PAM: inactive
